We go through ten molecules from ChEMBL document CHEMBL1165965, “Synthesis and structure-activity relationships of 1,2,3,4-tetrahydropyrido[2,3-b]pyrazines as potent and selective inhibitors of the anaplastic lymphoma kinase” (Bioorg Med Chem, 2010).

A value given as a limit tells only on which side of the number the result lay.

The inhibition is the percentage by which the read-out fell short of the control.

Test [1] addresses Serine/threonine-protein kinase PAK 4 (Homo sapiens) (UniProt O96013). Kind of test: Inhibition of PAK4 at 1 uM.
Test [2] concerns the target Casein kinase I isoform gamma-1 (Homo sapiens) (UniProt Q9HCP0). Kind of test: Inhibition of CSNK1G1 at 1 uM. Summed up:
(§1)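 Single-concentration screen using Ambit Bioscience KINOMEscan technology across a panel of 250–400 kinases. Per-kinase inhibition from this screen was summarized as S(90), the fraction of kinases inhibited by more than 90%.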

The target of test [3] is Insulin receptor-related protein (Homo sapiens) (UniProt P14616). In words: Inhibition of INSRR at 1 uM. The gist of the method: (§2)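 Single-concentration screen on the Ambit KINOMEscan platform, run against a panel of 250–400 kinases. Per-kinase inhibition was also summarized as S(90), the fraction of kinases inhibited by more than 90%.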
Test [4] addresses Cyclin-dependent kinase 16 (Homo sapiens) (UniProt Q00536). Kind of test: Inhibition of PCTK1 at 1 uM.
Test [5] concerns the target Fibroblast growth factor receptor 2 (Homo sapiens) (UniProt P21802). Kind of test: Inhibition of FGFR2 at 1 uM. Summed up: as §1
For test [6], the target named is Mitogen-activated protein kinase 8 (Homo sapiens) (UniProt P45983). Kind of test: Inhibition of JNK1 at 1 uM. Summed up: as §2
The target of test [7] is Calcium/calmodulin-dependent protein kinase type II subunit gamma (Homo sapiens) (UniProt Q13555). In words: Inhibition of CAMK2G at 1 uM. The gist of the method:
(§3)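 Ambit KINOMEscan screen at a single concentration across a 250–400 kinase panel, recorded as percent inhibition. Selectivity was expressed as S(90), the fraction of kinases inhibited >90%.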

Test [8] concerns the target T1, Megakaryocyte-associated tyrosine-protein kinase (Homo sapiens) (UniProt P42679).
T1 sequence (whole entry): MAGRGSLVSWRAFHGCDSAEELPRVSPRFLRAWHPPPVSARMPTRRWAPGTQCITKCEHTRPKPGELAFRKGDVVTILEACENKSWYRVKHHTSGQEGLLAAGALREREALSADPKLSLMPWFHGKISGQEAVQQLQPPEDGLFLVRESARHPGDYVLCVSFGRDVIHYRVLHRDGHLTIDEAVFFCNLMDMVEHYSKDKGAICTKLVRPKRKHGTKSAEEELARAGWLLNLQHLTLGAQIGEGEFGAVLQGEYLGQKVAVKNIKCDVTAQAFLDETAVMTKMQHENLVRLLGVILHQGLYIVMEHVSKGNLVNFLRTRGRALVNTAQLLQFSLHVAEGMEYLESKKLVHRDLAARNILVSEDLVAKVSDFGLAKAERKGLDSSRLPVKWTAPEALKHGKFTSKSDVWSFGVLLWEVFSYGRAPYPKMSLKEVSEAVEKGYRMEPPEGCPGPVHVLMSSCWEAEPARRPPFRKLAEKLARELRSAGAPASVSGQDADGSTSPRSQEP
Kind of test: Inhibition of CTK at 1 uM.

The target of test [9] is 5'-AMP-activated protein kinase catalytic subunit alpha-1 (Homo sapiens) (UniProt Q13131). Kind of test: Inhibition of AMPK-alpha1 at 1 uM. Summed up:
as §3

The target in test [10] is Tyrosine-protein kinase Srms (Homo sapiens) (UniProt Q9H3Y6). In words: Inhibition of SRMS at 1 uM.
Test [11] deals with Tyrosine-protein kinase receptor Tie-1 (Homo sapiens) (UniProt P35590). In words: Inhibition of TIE1 at 1 uM.
Test [12] concerns the target Myosin light chain kinase, smooth muscle (Homo sapiens) (UniProt Q15746). In words: Inhibition of MYLK at 1 uM.
Test [13] has as its target T2, Inhibitor of nuclear factor kappa-B kinase subunit epsilon (Homo sapiens) (UniProt Q14164).
T2 sequence (whole entry): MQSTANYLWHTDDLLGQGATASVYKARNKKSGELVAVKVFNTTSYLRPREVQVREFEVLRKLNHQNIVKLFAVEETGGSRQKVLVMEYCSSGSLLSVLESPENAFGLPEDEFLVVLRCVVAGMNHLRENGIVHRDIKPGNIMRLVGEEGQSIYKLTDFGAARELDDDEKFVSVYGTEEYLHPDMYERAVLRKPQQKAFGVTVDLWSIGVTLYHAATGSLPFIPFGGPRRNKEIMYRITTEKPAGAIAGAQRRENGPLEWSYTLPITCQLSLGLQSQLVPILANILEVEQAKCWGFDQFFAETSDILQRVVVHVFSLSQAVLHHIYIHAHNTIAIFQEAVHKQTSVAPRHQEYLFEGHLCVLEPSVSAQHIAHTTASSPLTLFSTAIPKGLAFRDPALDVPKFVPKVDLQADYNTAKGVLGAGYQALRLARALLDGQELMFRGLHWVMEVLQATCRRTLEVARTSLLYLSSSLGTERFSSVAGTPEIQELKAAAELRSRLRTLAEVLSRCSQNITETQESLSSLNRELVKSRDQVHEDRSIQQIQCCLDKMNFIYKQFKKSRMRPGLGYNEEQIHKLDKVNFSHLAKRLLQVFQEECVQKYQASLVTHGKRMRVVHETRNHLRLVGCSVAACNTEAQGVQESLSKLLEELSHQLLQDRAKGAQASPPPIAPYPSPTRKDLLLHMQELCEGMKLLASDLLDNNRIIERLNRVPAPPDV
Kind of test: Inhibition of IKK-epsilon at 1 uM.

Test [14] deals with T3, Dual specificity tyrosine-phosphorylation-regulated kinase 2 (Homo sapiens) (UniProt Q92630).
T3 sequence (whole entry): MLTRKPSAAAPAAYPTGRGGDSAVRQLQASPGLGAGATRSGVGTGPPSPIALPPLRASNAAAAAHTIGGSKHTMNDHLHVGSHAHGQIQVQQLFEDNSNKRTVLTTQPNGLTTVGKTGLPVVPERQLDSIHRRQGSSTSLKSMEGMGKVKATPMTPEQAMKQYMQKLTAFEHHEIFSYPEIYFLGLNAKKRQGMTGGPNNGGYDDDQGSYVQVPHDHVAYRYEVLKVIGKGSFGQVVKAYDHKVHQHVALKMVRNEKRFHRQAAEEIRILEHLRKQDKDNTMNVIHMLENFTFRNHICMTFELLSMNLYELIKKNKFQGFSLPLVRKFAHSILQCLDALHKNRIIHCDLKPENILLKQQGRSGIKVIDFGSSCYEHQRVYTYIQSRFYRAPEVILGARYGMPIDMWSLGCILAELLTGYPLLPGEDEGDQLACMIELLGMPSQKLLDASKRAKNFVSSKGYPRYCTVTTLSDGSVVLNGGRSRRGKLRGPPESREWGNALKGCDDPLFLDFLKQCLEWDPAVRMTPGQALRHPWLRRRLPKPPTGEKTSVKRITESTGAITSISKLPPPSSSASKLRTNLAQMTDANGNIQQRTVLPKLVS
Kind of test: Inhibition of DYRK2 at 1 uM.

Tyrosine-protein kinase receptor Tie-1 (Homo sapiens), sequence (P35590 whole entry): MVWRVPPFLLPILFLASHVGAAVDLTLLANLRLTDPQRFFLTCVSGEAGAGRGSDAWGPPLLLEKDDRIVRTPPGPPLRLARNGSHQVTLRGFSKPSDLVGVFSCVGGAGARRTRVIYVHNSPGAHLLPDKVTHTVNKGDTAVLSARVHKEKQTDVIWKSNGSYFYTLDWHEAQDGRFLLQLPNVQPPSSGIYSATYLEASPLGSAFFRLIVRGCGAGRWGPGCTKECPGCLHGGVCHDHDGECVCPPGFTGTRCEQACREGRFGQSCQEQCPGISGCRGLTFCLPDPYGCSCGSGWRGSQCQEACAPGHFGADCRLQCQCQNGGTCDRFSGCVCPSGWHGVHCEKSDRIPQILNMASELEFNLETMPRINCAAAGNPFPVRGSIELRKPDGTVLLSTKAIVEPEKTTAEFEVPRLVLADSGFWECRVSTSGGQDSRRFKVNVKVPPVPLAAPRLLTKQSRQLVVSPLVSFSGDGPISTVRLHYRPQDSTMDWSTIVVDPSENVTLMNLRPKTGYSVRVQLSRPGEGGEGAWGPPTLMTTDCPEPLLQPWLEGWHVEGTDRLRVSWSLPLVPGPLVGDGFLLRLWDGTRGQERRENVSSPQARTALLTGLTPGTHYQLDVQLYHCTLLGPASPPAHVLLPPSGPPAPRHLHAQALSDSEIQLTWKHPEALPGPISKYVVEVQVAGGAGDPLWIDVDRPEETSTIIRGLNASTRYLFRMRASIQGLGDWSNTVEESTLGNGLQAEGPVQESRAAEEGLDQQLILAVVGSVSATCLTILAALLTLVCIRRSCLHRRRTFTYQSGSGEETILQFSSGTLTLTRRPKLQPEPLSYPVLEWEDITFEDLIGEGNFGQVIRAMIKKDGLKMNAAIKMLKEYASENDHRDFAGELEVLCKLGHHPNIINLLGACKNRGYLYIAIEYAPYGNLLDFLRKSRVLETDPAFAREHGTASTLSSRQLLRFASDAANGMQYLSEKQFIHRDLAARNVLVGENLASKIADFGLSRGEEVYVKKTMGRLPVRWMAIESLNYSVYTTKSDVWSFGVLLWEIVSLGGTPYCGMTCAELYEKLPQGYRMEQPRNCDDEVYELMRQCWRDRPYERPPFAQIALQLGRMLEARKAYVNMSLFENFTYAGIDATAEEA
Serine/threonine-protein kinase PAK 4 (Homo sapiens), sequence (O96013 whole entry, looked up, canonical isoform): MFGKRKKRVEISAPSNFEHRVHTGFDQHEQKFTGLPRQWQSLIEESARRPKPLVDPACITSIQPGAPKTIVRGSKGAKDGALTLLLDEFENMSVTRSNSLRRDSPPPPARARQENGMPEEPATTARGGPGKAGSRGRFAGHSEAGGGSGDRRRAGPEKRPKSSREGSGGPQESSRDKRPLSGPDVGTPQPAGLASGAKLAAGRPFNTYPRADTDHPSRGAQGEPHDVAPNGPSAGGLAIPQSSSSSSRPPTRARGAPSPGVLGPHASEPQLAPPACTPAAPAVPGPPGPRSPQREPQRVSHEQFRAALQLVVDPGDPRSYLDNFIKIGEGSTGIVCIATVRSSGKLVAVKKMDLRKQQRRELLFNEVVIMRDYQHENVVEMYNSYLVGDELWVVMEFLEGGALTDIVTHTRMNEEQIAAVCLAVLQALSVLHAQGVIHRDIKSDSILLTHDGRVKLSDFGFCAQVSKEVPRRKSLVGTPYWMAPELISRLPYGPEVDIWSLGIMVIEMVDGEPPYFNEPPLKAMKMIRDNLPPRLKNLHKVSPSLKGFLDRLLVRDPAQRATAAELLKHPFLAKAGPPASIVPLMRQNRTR
Cyclin-dependent kinase 16 (Homo sapiens), sequence (Q00536 whole entry): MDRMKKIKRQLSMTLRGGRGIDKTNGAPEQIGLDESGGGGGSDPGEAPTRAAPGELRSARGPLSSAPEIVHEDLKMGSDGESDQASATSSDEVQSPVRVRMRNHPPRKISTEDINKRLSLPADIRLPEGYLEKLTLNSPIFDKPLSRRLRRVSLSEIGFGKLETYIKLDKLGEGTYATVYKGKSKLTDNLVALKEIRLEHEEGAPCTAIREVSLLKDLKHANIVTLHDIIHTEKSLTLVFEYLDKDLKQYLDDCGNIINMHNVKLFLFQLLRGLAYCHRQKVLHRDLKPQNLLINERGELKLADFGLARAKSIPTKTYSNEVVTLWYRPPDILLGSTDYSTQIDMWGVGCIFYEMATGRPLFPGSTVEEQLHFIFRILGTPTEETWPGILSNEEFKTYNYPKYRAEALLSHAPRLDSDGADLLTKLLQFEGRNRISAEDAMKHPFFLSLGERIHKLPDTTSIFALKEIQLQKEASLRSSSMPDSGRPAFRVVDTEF
Mitogen-activated protein kinase 8 (Homo sapiens), sequence (P45983 whole entry): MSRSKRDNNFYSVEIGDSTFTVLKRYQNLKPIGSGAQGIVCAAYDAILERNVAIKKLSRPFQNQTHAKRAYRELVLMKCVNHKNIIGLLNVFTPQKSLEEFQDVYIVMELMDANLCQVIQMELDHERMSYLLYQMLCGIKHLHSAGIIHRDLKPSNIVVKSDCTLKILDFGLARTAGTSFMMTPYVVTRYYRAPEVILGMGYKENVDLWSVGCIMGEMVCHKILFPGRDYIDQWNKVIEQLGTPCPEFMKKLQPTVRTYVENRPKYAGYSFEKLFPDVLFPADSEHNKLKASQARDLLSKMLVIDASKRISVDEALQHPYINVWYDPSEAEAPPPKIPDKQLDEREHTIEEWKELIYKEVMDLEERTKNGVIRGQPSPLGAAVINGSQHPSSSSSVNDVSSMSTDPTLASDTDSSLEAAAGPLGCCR
5'-AMP-activated protein kinase catalytic subunit alpha-1 (Homo sapiens), sequence (Q13131 whole entry, looked up): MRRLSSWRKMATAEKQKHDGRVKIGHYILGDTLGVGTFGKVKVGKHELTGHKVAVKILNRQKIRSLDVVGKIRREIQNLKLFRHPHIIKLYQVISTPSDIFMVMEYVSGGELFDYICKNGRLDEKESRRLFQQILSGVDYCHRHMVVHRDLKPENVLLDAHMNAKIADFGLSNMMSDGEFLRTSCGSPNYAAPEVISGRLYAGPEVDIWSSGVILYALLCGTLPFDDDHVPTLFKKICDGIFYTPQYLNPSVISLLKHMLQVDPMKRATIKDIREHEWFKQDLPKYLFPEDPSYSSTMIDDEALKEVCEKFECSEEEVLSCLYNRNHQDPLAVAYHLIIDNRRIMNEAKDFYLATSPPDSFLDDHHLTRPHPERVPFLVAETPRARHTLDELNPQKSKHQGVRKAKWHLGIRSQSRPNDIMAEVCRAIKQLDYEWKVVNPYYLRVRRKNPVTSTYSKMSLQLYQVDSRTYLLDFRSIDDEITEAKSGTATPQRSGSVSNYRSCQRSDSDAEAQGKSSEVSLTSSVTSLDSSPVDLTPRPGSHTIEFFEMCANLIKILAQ
Fibroblast growth factor receptor 2 (Homo sapiens), sequence (P21802 22-821 limits assumed): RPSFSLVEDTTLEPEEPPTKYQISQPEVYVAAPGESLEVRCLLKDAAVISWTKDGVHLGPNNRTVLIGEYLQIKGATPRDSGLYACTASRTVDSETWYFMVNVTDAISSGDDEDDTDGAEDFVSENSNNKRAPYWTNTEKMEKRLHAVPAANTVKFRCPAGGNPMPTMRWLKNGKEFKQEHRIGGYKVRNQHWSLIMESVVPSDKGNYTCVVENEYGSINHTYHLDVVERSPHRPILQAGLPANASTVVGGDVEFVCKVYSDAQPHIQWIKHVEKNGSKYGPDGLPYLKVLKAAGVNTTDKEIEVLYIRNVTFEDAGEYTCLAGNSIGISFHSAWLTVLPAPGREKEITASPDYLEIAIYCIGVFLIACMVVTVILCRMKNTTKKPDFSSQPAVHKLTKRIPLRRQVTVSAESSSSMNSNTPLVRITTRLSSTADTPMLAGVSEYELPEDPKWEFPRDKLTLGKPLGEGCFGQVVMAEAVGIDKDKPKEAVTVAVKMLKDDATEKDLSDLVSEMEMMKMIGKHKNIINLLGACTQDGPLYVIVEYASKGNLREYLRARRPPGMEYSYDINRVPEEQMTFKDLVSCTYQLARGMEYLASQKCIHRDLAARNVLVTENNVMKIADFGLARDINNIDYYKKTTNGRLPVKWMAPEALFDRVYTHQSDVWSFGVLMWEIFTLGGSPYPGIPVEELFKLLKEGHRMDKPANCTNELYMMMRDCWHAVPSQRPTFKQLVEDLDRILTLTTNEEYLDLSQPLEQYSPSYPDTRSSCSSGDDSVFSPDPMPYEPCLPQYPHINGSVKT
Casein kinase I isoform gamma-1 (Homo sapiens), sequence (Q9HCP0 whole entry, looked up, canonical isoform): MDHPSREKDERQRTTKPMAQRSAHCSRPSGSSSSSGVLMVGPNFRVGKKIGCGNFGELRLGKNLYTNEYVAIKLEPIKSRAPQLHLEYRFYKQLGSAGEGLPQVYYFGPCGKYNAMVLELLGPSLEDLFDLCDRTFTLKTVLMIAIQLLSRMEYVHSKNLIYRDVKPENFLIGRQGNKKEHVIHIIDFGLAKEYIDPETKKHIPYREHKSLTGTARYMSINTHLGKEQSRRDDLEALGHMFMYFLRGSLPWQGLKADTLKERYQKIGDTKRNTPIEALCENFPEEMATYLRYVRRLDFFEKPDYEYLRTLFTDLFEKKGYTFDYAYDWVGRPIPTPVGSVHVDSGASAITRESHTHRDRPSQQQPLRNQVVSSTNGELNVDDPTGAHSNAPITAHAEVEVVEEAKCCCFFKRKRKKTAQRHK
Calcium/calmodulin-dependent protein kinase type II subunit gamma (Homo sapiens), sequence (Q13555 whole entry): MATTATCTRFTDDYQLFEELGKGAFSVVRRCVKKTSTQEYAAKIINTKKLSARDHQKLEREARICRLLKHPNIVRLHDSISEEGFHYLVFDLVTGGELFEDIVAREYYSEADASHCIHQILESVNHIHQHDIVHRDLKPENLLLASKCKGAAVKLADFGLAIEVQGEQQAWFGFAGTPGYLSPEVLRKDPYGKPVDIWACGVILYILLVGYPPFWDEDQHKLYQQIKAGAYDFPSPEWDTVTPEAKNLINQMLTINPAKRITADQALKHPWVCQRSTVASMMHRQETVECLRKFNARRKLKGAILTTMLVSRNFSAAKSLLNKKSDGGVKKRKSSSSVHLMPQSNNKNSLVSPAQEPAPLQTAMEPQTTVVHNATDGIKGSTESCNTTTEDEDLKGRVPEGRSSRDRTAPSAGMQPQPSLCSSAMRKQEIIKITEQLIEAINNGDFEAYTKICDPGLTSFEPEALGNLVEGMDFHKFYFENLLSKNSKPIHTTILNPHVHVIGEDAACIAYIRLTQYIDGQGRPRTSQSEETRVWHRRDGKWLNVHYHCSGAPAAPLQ

Regarding `O=C(c1ccc(-c2cnc3c(c2)N(Cc2cc(Cl)ccc2C(F)(F)F)CCN3)cc1)N1CCCCC1`, the inhibition in [1], in [2], in [3], in test [4], in test [5] and in [6] was < 50% throughout. Further, the inhibition in [7], in test [8] and in [9] was < 50% each time.

Turning to `CN1CCN(c2ccc(-c3cnc4c(c3)N(Cc3c(F)ccc(F)c3Cl)CCN4)cn2)CC1`, the inhibition in test [1], in test [2], in [3], in test [4], in test [10] and in test [11] was < 50% throughout. Moreover, the inhibition in test [12], in [13], in [5], in test [6], in [7] and in [8] was < 50% throughout. The inhibition in test [9] and in [14] was < 50% each time.

Consider `COC1CCN(C(=O)c2ccc(-c3cnc4c(c3)N(Cc3cc(Cl)ccc3C(F)(F)F)CCN4)cc2)CC1`, for which the inhibition in test [1], in test [2], in test [3], in [4], in [10] and in test [5] was < 50% throughout. Further, the inhibition in [6], in test [7], in test [8] and in test [9] was < 50% throughout.

For the molecule `O=C(O)c1ccc(-c2cnc3c(c2)N(Cc2cc(Cl)ccc2C(F)(F)F)CCN3)cc1`, the inhibition in [1], in [2], in [3], in [4], in test [5] and in test [6] was < 50% throughout. Besides, the inhibition in [7] and in test [9] was < 50% each time.

`FC(F)(F)c1ccc(Cl)cc1CN1CCNc2ncc(-c3ccnc(N4CCNCC4)c3)cc21`: the inhibition in [1] was < 50%; in [2] it was < 50%; in test [3], < 50%; in [4], < 50%; in [10] it was < 50%; in test [11], 81%. Moreover, the inhibition in [12], in test [13], in test [5], in test [6], in [7] and in test [8] was < 50% in each case. For the same molecule, the inhibition in test [9] was 66%; in test [14], < 50%.

Consider `CN1CCN(c2ccc(-c3cnc4c(c3)N(Cc3cc(Cl)ccc3Cl)CCN4)cn2)CC1`, for which the inhibition in [1], in [2], in test [3], in [4], in test [10] and in test [11] was < 50% throughout. Moreover, the inhibition in test [12], in [13], in test [5], in [6], in test [7] and in test [8] was < 50% in each case. Also, the inhibition in test [9] and in test [14] was < 50% each time.

As to `O=C(c1ccc(-c2cnc3c(c2)N(Cc2cc(Cl)ccc2C(F)(F)F)CCN3)cc1)N1CCC(N2CCCC2)CC1`, the inhibition in [1], in test [2], in test [3], in test [4], in test [10] and in test [5] was < 50% each time. The inhibition in test [6], in test [7], in test [8] and in test [9] was < 50% throughout.

Turning to `CN1CCN(c2ccc(-c3cnc4c(c3)N(Cc3cc(Cl)ccc3C(F)(F)F)CCN4)cn2)CC1`, the inhibition in test [1], in test [2], in test [3], in test [4], in [10] and in test [11] was < 50% each time. In addition, the inhibition in test [12], in [13], in test [5], in test [6], in [7] and in test [8] was < 50% throughout. Further, the inhibition in test [9] and in [14] was < 50% throughout.

On to `CC(=O)N1CCN(c2cc(-c3cnc4c(c3)N(Cc3cc(Cl)ccc3C(F)(F)F)CCN4)ccn2)CC1`, for which the inhibition in test [1], in test [2], in test [3], in test [4], in test [10] and in [11] was < 50% in each case. Also, the inhibition in [12], in test [13], in [5], in [6], in [7] and in test [8] was < 50% each time. The inhibition in test [9] and in test [14] was < 50% each time.

Consider `CN1CCN(c2ccc(-c3cnc4c(c3)N(Cc3cc(F)ccc3F)CCN4)cn2)CC1`, for which the inhibition in test [1], in test [2], in test [3], in test [4], in test [10] and in test [11] was < 50% in each case. Also, the inhibition in test [12], in test [13], in test [5], in test [6], in [7] and in [8] was < 50% throughout. Besides, the inhibition in test [9] and in [14] was < 50% throughout.
